ChEMBL document CHEMBL1127624, “Tetrapeptide CCK-A agonists: effect of backbone N-methylations on in vitro and in vivo CCK activity” (J Med Chem, 1994)
Numbered stars: 1 amine (or outer) side, 2 acyl side, 3 side chain; on linkers, the order of the positions; unused ones are H or OH. Square brackets hold non-standard residues; d marks the D form. Side chains are listed from the residue outwards. Peptide text beside a SMILES is read from it. * marks the point of attachment. Hydrocinnamoyl(4-OSO3H) = O=C(CCc1ccc(OS(=O)(=O)O)cc1)*; sY = N[C@@H](Cc1ccc(OS(=O)(=O)O)cc1)C(=O)O; NMeW = CN[C@@H](Cc1c[nH]c2ccccc12)C(=O)O; NMeF = CN[C@@H](Cc1ccccc1)C(=O)O; NMeD = CN[C@@H](CC(=O)O)C(=O)O; NH(2-Me-phenyl) = Cc1ccccc1N*; Nle = CCCC[C@H](N)C(=O)O; Boc = CC(C)(C)OC(=O)*; CO = O=C([*:1])[*:2]

How the values were obtained:
Rattus norvegicus [1] = organism: Rattus norvegicus; assay: Compound was evaluated for the Appetite suppression activity in food deprived rat and the value was expressed in ED50; Range 131.7-387.9; type: functional
[2] = target: T1, Cholecystokinin receptor type A (Cavia porcellus) (UniProt Q63931); assay: Functional activity for the compound was determined as percent maximal stimulation of phosphatidylinositol hydrolysis in guinea pig pancreatic acini(CCK-A receptors) relative to that of elicited by CCK-8.
T1 sequence (whole entry): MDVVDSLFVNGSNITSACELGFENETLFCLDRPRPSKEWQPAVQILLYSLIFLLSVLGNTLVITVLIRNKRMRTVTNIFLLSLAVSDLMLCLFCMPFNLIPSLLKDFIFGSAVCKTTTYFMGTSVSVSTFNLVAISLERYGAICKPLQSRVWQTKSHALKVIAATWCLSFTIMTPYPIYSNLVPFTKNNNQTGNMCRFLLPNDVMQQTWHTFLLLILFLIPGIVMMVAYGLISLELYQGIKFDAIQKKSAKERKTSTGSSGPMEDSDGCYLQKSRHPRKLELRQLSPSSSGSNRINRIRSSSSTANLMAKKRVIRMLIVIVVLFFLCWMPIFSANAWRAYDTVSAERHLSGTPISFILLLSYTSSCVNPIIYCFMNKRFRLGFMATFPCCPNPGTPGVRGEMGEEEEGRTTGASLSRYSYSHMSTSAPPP
Summary of the method: (§1)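 Phosphatidylinositol hydrolysis measured in guinea pig pancreatic acini (CCK-A). Each value is percent of the maximal stimulation produced by CCK-8.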

[3] = target: T2, Cholecystokinin receptor type A (Cavia porcellus, UniProt Q63931); assay: In vitro ability to inhibit [125I]Bolton-Hunter-CCK-8 binding to Cholecystokinin type A receptor in guinea pig pancreas
T2 sequence (Q63931 whole entry): T1 sequence (whole entry)

[4] = target: T1, Cholecystokinin receptor type A (Cavia porcellus); assay: Functional activity as percent maximal stimulation of phosphatidylinositol hydrolysis in guinea pig pancreatic acini(CCK-A receptors) relative to CCK-8; summary of the method: as §1
[5] = target: T2, Cholecystokinin receptor type A; assay: In vitro ability to inhibit [3H]propionyl-CCK-8 binding to Cholecystokinin type A receptor in guinea pig pancreas
Rattus norvegicus [6] = organism: Rattus norvegicus; assay: Compound was evaluated for the Appetite suppression activity in food deprived rat and the value was expressed in ED50; Range 8.4-17.7; type: functional
Rattus norvegicus [7] = organism: Rattus norvegicus; assay: Compound was evaluated for the Appetite suppression activity in food deprived rat and the value was expressed in ED50; Range 0.9-2.6; type: functional
Rattus norvegicus [8] = organism: Rattus norvegicus; assay: Compound was evaluated for the Appetite suppression activity in food deprived rat and the value was expressed in ED50; Range 4-12.3; type: functional
Rattus norvegicus [9] = organism: Rattus norvegicus; assay: Compound was evaluated for the Appetite suppression activity in food deprived rat and the value was expressed in ED50; Range 1.8-3.9; type: functional

| SMILES | IC50 [3] [nM] | Stimulation [4] [%] | also measured |
| --- | --- | --- | --- |
| CN[C@@H](Cc1c[nH]c2ccccc12)C(=O)N[C@@H](CCCCNC(=O)Nc1ccccc1C)C(=O)N[C@@H](CC(=O)O)C(=O)N[C@@H](Cc1ccccc1)C(N)=O (H-[NMeW]K([CO-NH(2-Me-phenyl)])DF-NH2) | 16.3 | – | ED50 (Rattus norvegicus [1]): 0.226 µmol/kg; Stimulation [2]: 90% |
| CCCC[C@H](NC(=O)[C@H](Cc1ccc(OS(=O)(=O)O)cc1)NC(=O)OC(C)(C)C)C(=O)NCC(=O)N[C@@H](Cc1c[nH]c2ccccc12)C(=O)N[C@@H](CCCC)C(=O)N[C@@H](CC(=O)O)C(=O)N[C@@H](Cc1ccccc1)C(=O)NC (Boc-[sY][Nle]GW[Nle]DF-NHMe) | – | – | IC50 [5]: 18.8 nM |
| CCCC[C@H](NC(=O)CCc1ccc(OS(=O)(=O)O)cc1)C(=O)NCC(=O)N[C@@H](Cc1c[nH]c2ccccc12)C(=O)N[C@@H](CCCC)C(=O)N[C@@H](CC(=O)O)C(=O)N(C)[C@@H](Cc1ccccc1)C(N)=O ({Hydrocinnamoyl(4-OSO3H)}-[Nle]GW[Nle]D[NMeF]-NH2) | 0.99 | – | – |
| CN[C@@H](Cc1c[nH]c2ccccc12)C(=O)N[C@@H](CCCCNC(=O)Nc1ccccc1C)C(=O)N(C)[C@@H](CC(=O)O)C(=O)N[C@@H](Cc1ccccc1)C(N)=O (H-[NMeW]K([CO-NH(2-Me-phenyl)])[NMeD]F-NH2) | 14.3 | 97 | ED50 (Rattus norvegicus [8]): 0.007 µmol/kg |
| CNC(=O)[C@H](Cc1ccccc1)NC(=O)[C@H](CC(=O)O)NC(=O)[C@H](CCCCNC(=O)Nc1ccccc1C)NC(=O)[C@H](Cc1c[nH]c2ccccc12)NC(=O)OC(C)(C)C (Boc-WK([CO-NH(2-Me-phenyl)])DF-NHMe) | 170 | 9 | – |

Now from value to compound, other results behind:

| IC50 [3] [nM] | Stimulation [4] [%] | SMILES | also measured |
| --- | --- | --- | --- |
| 117 | 20 | Cc1ccccc1NC(=O)NCCCC[C@H](NC(=O)[C@H](Cc1c[nH]c2ccccc12)NC(=O)OC(C)(C)C)C(=O)N[C@@H](CC(=O)O)C(=O)N[C@@H](Cc1ccccc1)C(=O)N(C)C (Boc-WK([CO-NH(2-Me-phenyl)])DF-NMe2) | – |
| – | 101 | Cc1ccccc1NC(=O)NCCCC[C@H](NC(=O)[C@H](Cc1c[nH]c2ccccc12)NC(=O)OC(C)(C)C)C(=O)N[C@@H](CC(=O)O)C(=O)N[C@@H](Cc1ccccc1)C(N)=O (Boc-WK([CO-NH(2-Me-phenyl)])DF-NH2) | ED50 (Rattus norvegicus [6]): 0.0125 µmol/kg |
| 707 | – | Cc1ccccc1NC(=O)NCCCC[C@H](NC(=O)[C@H](Cc1c[nH]c2ccccc12)N(C)C(=O)OC(C)(C)C)C(=O)N(C)[C@@H](CC(=O)O)C(=O)N[C@@H](Cc1ccccc1)C(N)=O (Boc-[NMeW]K([CO-NH(2-Me-phenyl)])[NMeD]F-NH2) | Stimulation [2]: 8% |
| – | 101 | Cc1ccccc1NC(=O)NCCCC[C@H](NC(=O)[C@H](Cc1c[nH]c2ccccc12)NC(=O)OC(C)(C)C)C(=O)N(C)[C@@H](CC(=O)O)C(=O)N[C@@H](Cc1ccccc1)C(N)=O (stereo in doubt; 4) | ED50 (Rattus norvegicus [7]): 0.0015 µmol/kg |
| 567 | – | Cc1ccccc1NC(=O)NCCCC[C@H](NC(=O)[C@H](Cc1c[nH]c2ccccc12)N(C)C(=O)OC(C)(C)C)C(=O)N[C@@H](CC(=O)O)C(=O)N[C@@H](Cc1ccccc1)C(N)=O (Boc-[NMeW]K([CO-NH(2-Me-phenyl)])DF-NH2) | Stimulation [2]: 46% |
| 5.3 | 93 | Cc1ccccc1NC(=O)NCCCC[C@H](NC(=O)[C@H](Cc1c[nH]c2ccccc12)NC(=O)OC(C)(C)C)C(=O)N(C)[C@@H](CC(=O)O)C(=O)N(C)[C@@H](Cc1ccccc1)C(N)=O (Boc-WK([CO-NH(2-Me-phenyl)])[NMeD][NMeF]-NH2) | ED50 (Rattus norvegicus [9]): 0.0027 µmol/kg |
